ChEMBL document CHEMBL2016456, “Antiangiogenic effect of chamigrane endoperoxides from a Thai mangrove-derived fungus” (J Nat Prod, 2011)
Activity calls are given as the source filed them. No cut-off for these calls is given here.

Tests used:
Aorta [1] = assay: Antiangiogenic activity in Wistar rat aortic ring assessed as complete inhibition of microvessel sprouting at 25 uM after 7 days by phase-contrast microscopy; assay type: functional, tissue-based
HUVEC [2] = assay: Antiangiogenic activity in HUVEC assessed as inhibition of VEGF-induced endothelial migration at > 5 uM after 6 hrs using Diff-Quik staining by modified Boyden chamber based chemotactic migration assay; assay type: functional, cell-based; conditions: Homo sapiens
Summary of the method: (§1)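 Modified Boyden chamber, 8 μm membrane coated with 0.1% gelatin. HUVECs (2.5 × 10^5 cells/mL) in Medium 199 with 0.1% BSA in upper chamber. Lower well held Medium 199, 0.1% BSA, VEGF 10 ng/mL, with or without compound. After 6 h at 37 C, migrated cells methanol-fixed, Diff-Quik stained, counted in three fields at 200×.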

Mus musculus [3] = assay: Antiangiogenic activity in C57BL/6 mouse assessed as inhibition of bFGF-induced neovascularization at 10 uM, sc after 7 days by matrigel plug assay relative to control; assay type: functional, organism-based
Summary of the method: (§2)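 C57BL/6 mice, male, three per group; 0.5 mL Matrigel with bFGF (10 ng/mL) plus compound (10 μM) or DMSO vehicle injected subcutaneously, allowed to form a plug. After 7 days, plugs excised, formaldehyde-fixed, paraffin-embedded, sectioned, H&E stained. Plug hemoglobin quantified by QuantiChrom kit against hemoglobin standard. Means ± SEM; ANOVA with Dunnett or Student's t test.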

Mus musculus [4] = assay: Antiangiogenic activity in C57BL/6 mouse assessed as decrease in hemoglobin level at 10 uM, sc after 7 days using hematoxylin eosin staining by matrigel plug assay relative to control; assay type: functional, organism-based; summary of the method: as §2
[5] = target: T1, Mitogen-activated protein kinase; ERK1/ERK2 (Homo sapiens) (UniProt P27361+P28482); assay: Inhibition of VEGF-stimulated ERK1/2 activation in HUVEC after 1 hr by Western blot analysis; assay type: protein assay
Summary of the method: (§3)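 Confluent HUVECs starved 16 h in RPMI 1640 with 5% FBS. Pretreated 60 min with compound (2.5–10 μM) or vehicle, then stimulated with VEGF 10 ng/mL for 10 min. Lysates (50 μg protein) run on SDS-PAGE under reducing conditions. Blots probed for phospho-Erk1/2 or phospho-Akt and total proteins; chemiluminescence detection.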

HUVEC [6] = assay: Antiproliferative activity against HUVEC at 25 uM after 72 hrs by WST8 assay; assay type: functional; conditions: Homo sapiens
Summary of the method: (§4)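 HUVECs at 1.5 × 10^4 cells/mL plated and grown 24 h. Medium then replaced with HuMedia EG2 containing compound or DMSO for 72 h at 37 C, 5% CO2. Proliferation read by WST-8 absorbance at 450 nm.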

HUVEC [7] = assay: Antiangiogenic activity in HUVEC assessed as complete inhibition of tube formation at 50 uM after 12 hrs by light microscopy matrigel based assay; assay type: functional, cell-based; conditions: Homo sapiens
Summary of the method: (§5)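 HUVECs (passages 3–7) at 1 × 10^5 cells/mL in HuMedia EG2 with compound or DMSO seeded onto solidified Matrigel. Incubated 12 h at 37 C, 5% CO2. Tube formation observed under inverted light microscope at 40× and photographed.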

Aorta [8] = assay: Antiangiogenic activity in Wistar rat aortic ring assessed as complete inhibition of microvessel sprouting at 2.5 uM after 7 days by phase-contrast microscopy; assay type: functional, tissue-based
Aorta [9] = assay: Antiangiogenic activity in Wistar rat aortic ring assessed as complete inhibition of microvessel sprouting at 2.5 uM after 7 days by phase-contrast microscopy relative to steperoxide A; assay type: functional
HUVEC [10] = assay: Antiproliferative activity against HUVEC after 72 hrs by WST8 assay; assay type: functional, cell-based; conditions: Homo sapiens; summary of the method: as §4
HUVEC [11] = assay: Antiangiogenic activity in HUVEC assessed as inhibition of tube formation at 25 uM after 12 hrs by light microscopy matrigel based assay; assay type: functional; conditions: Homo sapiens; summary of the method: as §5
HUVEC [12] = assay: Antiangiogenic activity in HUVEC assessed as inhibition of VEGF-induced endothelial migration after 6 hrs using Diff-Quik staining by modified Boyden chamber based chemotactic migration assay; assay type: functional, cell-based; conditions: Homo sapiens; summary of the method: as §1
[13] = target: T1, Mitogen-activated protein kinase; ERK1/ERK2 (Homo sapiens); assay: Inhibition of VEGF-stimulated ERK1/2 phosphorylation in HUVEC at 2.5 to 10 uM by Western blot analysis; assay type: protein assay; conditions: TDE = time-dependent effect; summary of the method: as §3
HUVEC [14] = assay: Antiangiogenic activity in HUVEC assessed as inhibition of tube formation at 2.5 to 10 uM after 12 hrs by light microscopy matrigel based assay; assay type: functional, cell-based; conditions: Homo sapiens; summary of the method: as §5
HUVEC [15] = assay: Inhibition of VEGF-stimulated Akt phosphorylation in HUVEC at 2.5 to 10 uM after 1 hr by Western blot analysis; assay type: cell-based; conditions: Homo sapiens; summary of the method: as §3

T1 sequence (P27361 whole entry, looked up): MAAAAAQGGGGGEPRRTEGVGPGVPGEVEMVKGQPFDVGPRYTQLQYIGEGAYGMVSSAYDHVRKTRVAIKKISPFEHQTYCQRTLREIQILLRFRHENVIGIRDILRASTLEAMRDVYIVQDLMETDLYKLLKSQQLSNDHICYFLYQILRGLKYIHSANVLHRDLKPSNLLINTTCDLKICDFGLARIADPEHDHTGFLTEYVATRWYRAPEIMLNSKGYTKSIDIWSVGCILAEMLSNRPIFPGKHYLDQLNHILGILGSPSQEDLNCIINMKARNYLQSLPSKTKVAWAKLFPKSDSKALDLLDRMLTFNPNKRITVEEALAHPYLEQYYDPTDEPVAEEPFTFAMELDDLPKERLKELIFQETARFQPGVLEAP
T1 sequence (P28482 whole entry, looked up): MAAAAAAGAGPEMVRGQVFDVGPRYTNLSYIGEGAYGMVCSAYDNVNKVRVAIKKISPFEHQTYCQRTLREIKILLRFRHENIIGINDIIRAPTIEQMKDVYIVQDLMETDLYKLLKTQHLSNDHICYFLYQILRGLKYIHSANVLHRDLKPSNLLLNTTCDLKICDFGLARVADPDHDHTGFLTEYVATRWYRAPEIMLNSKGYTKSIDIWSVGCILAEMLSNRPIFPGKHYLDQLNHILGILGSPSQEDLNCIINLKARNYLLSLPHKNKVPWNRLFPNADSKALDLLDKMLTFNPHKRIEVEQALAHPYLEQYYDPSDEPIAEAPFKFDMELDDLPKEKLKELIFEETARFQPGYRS

Compound: CC1(C)C=CC(=O)[C@@]2(C)OO[C@@H]3C[C@]12CCC3O (stereo partly drawn)
- Activity (Aorta [1]): Active

Compound: CC1(C)CCC(=O)[C@@]2(C)OO[C@@H]3C[C@@]12CCC3(O)CO (stereo partly drawn)
- Activity (Aorta [1]): inactive

Compound: CC1(C)CCC(=O)[C@@]2(C)OO[C@@H]3C[C@@]12CC[C@H]3O
- Activity (Aorta [1]): inactive

Compound: CC1(C)C=CC(=O)[C@@]2(C)OO[C@@H]3C[C@]12CCC3(O)CO (stereo partly drawn) [MERULIN C]
- Activity (HUVEC [2]): Active
- Activity (Mus musculus [3]): Active
- Activity (Mus musculus [4]): Active
- inhibition [5]: Dose-dependent effect
- inhibition at 25 µM (HUVEC [6]): 90%
- inhibition (HUVEC [7]): Active
- Activity (Aorta [8]): Active
- fold change (FC) (Aorta [9]): 10
- Activity (HUVEC [10]): Dose-dependent effect
- IC50 (HUVEC [10]): 900 nM
- inhibition at 25 µM (HUVEC [11]): 50%
- Activity (HUVEC [12]): Dose-dependent effect
- inhibition [13]: tde
- inhibition (HUVEC [14]): inactive
- inhibition (HUVEC [15]): inactive
